Assay [1] concerns aldehyde dehydrogenase (Saccharomyces cerevisiae). The assay is described as follows: In vitro inhibition of yeast aldehyde dehydrogenase. Set-up: concentration or dose not given beside the values. The note with it: concentration not given here.
Assay [2] shares this test system. The assay is described as follows: In vitro inhibition of yeast aldehyde dehydrogenase is evaluated by the formation of NADH.
Assay [3] relates to Saccharomyces cerevisiae. The assay is described as follows: In vitro inhibition of yeast […] is evaluated by the formation of NADH at 100 uM concentration of compound. Summed up:
(§1)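 Commercial yeast AlDH (0.074 IU) was preincubated 10 min at 0 °C with test agent added in acetone, in 100 mM potassium phosphate pH 7.4 containing 1.0 mM NAD+. Concentration is the final level in this primary mix. A 20-µL aliquot went into 0.5 mM NAD+, 1.0 mM EDTA, 30% glycerol, 80 mM potassium phosphate pH 8.0; reaction started with benzaldehyde (0.6 µmol); NADH read at 340 nm.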

Assay [4] concerns Saccharomyces cerevisiae. Description: In vitro inhibition of yeast […] at 100 uM concentration of compound.
Assay [5] relates to Saccharomyces cerevisiae. The assay is described as follows: In vitro inhibition of yeast […] at 1 uM concentration of compound.
The test system of assay [6] is Saccharomyces cerevisiae. The assay is described as follows: Inhibition of yeast aldehyde dehydrogenase is evaluated by formation by NADH in vitro at 10 uM concentration of compound. Summed up: as §1
For assay [7], the system named is Saccharomyces cerevisiae. Description: Inhibition of yeast […] is evaluated by formation by NADH in vitro at 10 uM concentration of compound. Summed up:
as §1

For assay [8], the system named is Saccharomyces cerevisiae. Description: In vitro inhibition of yeast aldehyde dehydrogenase at 100 uM concentration of compound. The method in brief:
as §1

In assay [9] the target is T1, Aldehyde dehydrogenase, mitochondrial (Rattus norvegicus) (UniProt P11884).
T1 sequence (whole entry): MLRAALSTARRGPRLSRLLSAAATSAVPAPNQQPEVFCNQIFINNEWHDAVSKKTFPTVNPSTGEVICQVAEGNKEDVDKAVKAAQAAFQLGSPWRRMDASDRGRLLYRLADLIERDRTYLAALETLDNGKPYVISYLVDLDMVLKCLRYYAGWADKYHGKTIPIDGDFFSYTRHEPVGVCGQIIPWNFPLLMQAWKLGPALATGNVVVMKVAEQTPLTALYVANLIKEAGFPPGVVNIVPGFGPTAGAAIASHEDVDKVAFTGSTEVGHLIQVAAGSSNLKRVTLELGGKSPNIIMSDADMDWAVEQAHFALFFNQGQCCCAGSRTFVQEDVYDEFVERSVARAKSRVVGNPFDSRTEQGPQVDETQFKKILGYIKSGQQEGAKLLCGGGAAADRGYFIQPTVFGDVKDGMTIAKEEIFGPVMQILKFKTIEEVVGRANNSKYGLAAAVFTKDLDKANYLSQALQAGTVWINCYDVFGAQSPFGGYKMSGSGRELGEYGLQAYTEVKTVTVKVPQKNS
Description: Inhibition of class II aldehyde dehydrogenase in vitro in intact rat liver mitochondria assayed by nmol of acetaldehyde oxidized/min.mg of protein. Summed up:
(§2)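 Mitochondria from overnight-fasted male rats (200–250 g). Preincubated 5 min at 37 °C, then acetaldehyde (200 nmol) added for 5 min. Quenched with cold HClO4; acetaldehyde loss read by head-space GC; Lowry protein.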

In assay [10] the target is T1, Aldehyde dehydrogenase, mitochondrial (Rattus norvegicus). Description: Percent inhibition of class II aldehyde dehydrogenase in vitro in osmotically disrupted rat liver mitochondria. The note with it: concentration not given here. The method in brief:
(§3)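 Liver mitochondria from overnight-fasted male rats (200–250 g), osmotically disrupted by leaving sucrose out of the medium. Preincubated 5 min at 37 °C, then acetaldehyde (200 nmol) added for 5 min. HClO4 quench; head-space GC; Lowry protein.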

Assay [11] shares this target. Description: Inhibition of class II aldehyde dehydrogenase in vitro in osmotically disrupted rat liver mitochondria assayed by nmol of acetaldehyde oxidized/min.mg of protein. Summed up:
as §3

The target is the same in assay [12]. Description: Percent inhibition of class II aldehyde dehydrogenase in vitro in intact rat liver mitochondria. The note with it: concentration not given here. Summed up:
as §2

Structures are written as SMILES. “And” between values parts separate entries of the source, which are not always exact repeats. Equal values may be shown once.

As a reminder, the inhibition is the change of the read-out against control, counted positive when it falls. With `CCCNC(=O)N(C(C)(C)C)S(=O)(=O)c1ccc(Cl)cc1`, the inhibition in [1] came to 100%. In addition, in assay [2], the ALDH activity (NADH formation rate) turned out to be 0 nM/min.
`O=C=NC1CCCCC1`: the AIDH activity in the assay with Saccharomyces cerevisiae [3] was 0 nM/min; in the assay with Saccharomyces cerevisiae [6] it was 0.5 nM/min; in the assay with Saccharomyces cerevisiae [7], 12.4 nM/min. Besides, the inhibition in the assay on Saccharomyces cerevisiae [4] came out at 96.5%; with Saccharomyces cerevisiae [5], 12.1%; with Saccharomyces cerevisiae [8], 100%.
In [1], `CCCCN(C(=O)NCCC)S(=O)(=O)c1ccc(Cl)cc1` registered an inhibition of 100%. Moreover, the ALDH activity (NADH formation rate) in assay [2] worked out at 0 nM/min.
Compound `CCCNC(=O)N(CCC)S(=O)(=O)c1ccc(Cl)cc1` had an inhibition in [1] of 91.1%. In addition, the ALDH activity (NADH formation rate) in assay [2] is 1.3 nM/min.
On to `CCCNC(=O)N(C)S(=O)(=O)c1ccc(Cl)cc1`, for which the inhibition in assay [1] stood at 99.6%; in assay [10], 73.7%; in assay [12] it was 48.9%. In addition, the AIDH activity came to 13.4 nM/min in assay [9] and 19 nM/min in assay [11]. The ALDH activity (NADH formation rate) in [2] is 0.6 nM/min.
`CCCOC(=O)N(CC)S(=O)(=O)c1ccc(Cl)cc1` came in with an inhibition in assay [1] of 1.4%. For the same compound, in [2], the ALDH activity (NADH formation rate) was determined as 14.6 nM/min.
`CCCN(C)C(=O)NS(=O)(=O)c1ccc(Cl)cc1` gave an inhibition in assay [1] of 0%. Further, the ALDH activity (NADH formation rate) in assay [2] was 15 nM/min.
For `CCCNC(=O)N(CC(C)(C)C)S(=O)(=O)c1ccc(Cl)cc1`, in that order: 100% and 0 nM/min.
On to `CCCCN=C=O`, for which the AIDH activity in the assay with Saccharomyces cerevisiae [3] worked out at 0 nM/min; in the assay on Saccharomyces cerevisiae [6] it was 0.2 nM/min; with Saccharomyces cerevisiae [7], 11.2 nM/min. Besides, the inhibition in the assay with Saccharomyces cerevisiae [4] amounted to 98.9%; with Saccharomyces cerevisiae [5], 20.8%; in the assay on Saccharomyces cerevisiae [8] it was 100%.
In [1], `CCN(C(=O)NC(C)(C)C)S(=O)(=O)c1ccc(Cl)cc1` returned an inhibition of 97.3%. In assay [2], this compound showed an ALDH activity (NADH formation rate) of 2.7 nM/min.
For `CCCNC(=O)N(CC)S(=O)(=O)c1ccc(Cl)cc1`, in that order: 98.6% and 1.4 nM/min.
In the case of `CCCNC(=O)NS(=O)(=O)c1ccc(Cl)cc1`, in [9], the AIDH activity was 28.3 nM/min. The inhibition in assay [10] and in assay [12] was 0% in each case. Further, in assay [11], the AlDH activity came out at 73.8 nmol/min/mg.
In assay [1], `CCCNC(=O)N(CC(C)C)S(=O)(=O)c1ccc(Cl)cc1` returned an inhibition of 100%. The ALDH activity (NADH formation rate) in assay [2] was 0 nM/min.
For `CCCNC(=O)N(C(C)C)S(=O)(=O)c1ccc(Cl)cc1`, in that order: 100% and 0 nM/min.
Consider `CCCN=C=O`, for which the AIDH activity in the assay with Saccharomyces cerevisiae [3] was 0 nM/min. Moreover, the inhibition with Saccharomyces cerevisiae [4] was 100% and 98.5%; with Saccharomyces cerevisiae [5], 8.8%.

The values above are taken from ChEMBL document CHEMBL1124498.
